System: MS2 coat protein
Experiment: apparent Kd, MS2 coat protein; higher = weaker binding; RNA-MaP array; FMN 200 µM where present
In short: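 The apparent Kd comes from binding curves fitted cluster by cluster, filtered, and summarised as a median. Those curves followed SNAP-549-labelled MS2 coat protein from 0.7 or 1.5 nM, doubling to 3 µM, on Illumina sequencing-chip clusters where stalled E. coli RNA polymerase had transcribed the designs, without and then with constant ligand. The buffer was 100 mM Tris-HCl pH 7.5, 80 mM KCl, 4 mM MgCl2, BSA, DTT, yeast tRNA and Tween-20, and green signal was normalised to red-channel RNA signal and control-cluster median Fmax.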

[1] = designed as: OFF switch for flavin mononucleotide, no ligand
[2] = ligand present: flavin mononucleotide, designed as: OFF switch for flavin mononucleotide
[3] = designed as: ON switch for flavin mononucleotide, no ligand
[4] = ligand present: flavin mononucleotide, designed as: ON switch for flavin mononucleotide

| Sequence | apparent Kd [1] | apparent Kd [2] | apparent Kd [3] | apparent Kd [4] |
| --- | --- | --- | --- | --- |
| UUAAAUCAUGUAGGAUAUGCAUGGCGAAGCUACGCAGAAGGACAUGAGGAUCACCCAUGUUCUAGCUACCGGAUACGGUGGCAA | 21.5 nM | 87.4 nM | – | – |
| CGUUUGUAAGGAUAUAGCCACAUUACGAAUAAGUAGUGUGGCUAGAAGGUACAUGAGGAUCACCCAUGUAUGGG | 157 nM | 192 nM | – | – |
| AACAUGUGAGGAUAUUGAUUGGAGACGUGGAGACCGCUAAUUAAGAAGGUACAUGAGGAUCACCCAUGUCCCAU | 215 nM | 231 nM | – | – |
| UACUGGAUUGUAGACGCGUUGCGACGAGAAGGUACACAUGAGGAUCACCCAUGUCGAGUGGGAGGUAAGGAUAUUGGAUGGCGU | – | – | 293 nM | 211 nM |
| CUAUGCCGAACAGGAUAUUCGAUCAAAAGGAUAGAAGAAGGGUUACAUGAGGAUCACCCAUGUAUGCACAUGAGGAUCCCUUAA | 255 nM | 296 nM | – | – |
| GUGGUCAGACAUGAGGAUCACCCAUGUGGAAUAAAUAACGAACAGGAUAUGCAAUAUAGGAUAUAGUAGAAGGGUUGAUUGGUG | – | – | 104 nM | 138 nM |
| GCUAUCGGGUGAGGAUAUAUGAUUGUGAUUAAAAUAGAAGGCAUCUCAGAAGACAUGAGGAUCACCCAUGUAGUUAAGAUGGCC | – | – | 14.6 nM | 11.4 nM |
| CAUGUCCUCACAGGAUAUGCACCACUUUGUGGUGCAGAAGGGUGAAUACAUGAGGAUCACCCAUGUGGACAUGAUAUAUUUAAG | – | – | 1200 nM | 75.4 nM |
| GUCGAGUGAGGAUAUGGUGAGUAGUGCCUGAGCGCUGCUCACCAGAAGGCACAUGAGGAUCACCCAUGUAUAGC | – | 29 nM | – | – |
| CUACUUAGCCAGAAGGCAAGAGGUACAUGAGGAUCACCCAUGUAGUGAUUGAGGAUAUGGCAAGGUUCUAUGGUGCGUCUAGCC | – | – | 7.53 nM | 5.12 nM |
| GGAUAGAUGAAGGGCGAACGCGCACAUGAGGAUCACCCAUGUAGAAGGCGGUCCGCAACGCGGAUCGAGGAUAUAUAGUAUACG | 18.4 nM | 16.8 nM | – | – |
| AGGUAACAUGAGGAUCACCCAUGUCAGGAUAUCAGUAAGAUGAGUAUAGAAGAGAGUAUGAGAAGGGACUAUAU | 31 nM | 25.6 nM | – | – |
| GGUUGUCAUCGUCAUCCUUUCUGUACAUGAGGAUCACCCAUGUAGGAUAUGCUGCUCUCGGUGUGGCAGAAGGGCGUGUGUGUU | 40.5 nM | 50.2 nM | – | – |
| GGGCUGUCAGGAUAUUUUGGGCCCGGGUAAACCCGGGCCCGGGAGAAGGGACAUGAGGAUCACCCAUGUGGCCC | 34.7 nM | 37.3 nM | – | – |
| AAUGUGUGUCGAGGAUAUAUAACAUGACAACAAACACAUACAUGAGGAUCACCCAUGUCCCAUGUAUAGAAGGCGAUGUGUGUG | – | – | 219 nM | 434 nM |
| GUGUAGUGAGGAUAUACAUGAGGAUCACCCAUGUGAAUAAGAUAGAAUAAGAUAAAGUGUAGAAGGCAUAGUGU | 40.2 nM | 31.5 nM | – | – |
| AAUAAACACACAGGAUAUAGCAUCGUCGUUGCGAACUUAGCGACGUCGAUGCUAGAAGGGUGAAAACAUGAGGAUCACCCAUGU | – | – | 80.9 nM | 20.1 nM |
| GGAUCGAGUGUGAGGAUAUGCUGGUCCUUGGAUCAGCAGAAGGCACAUGAGGAUCACCCAUGUGAAUACGGUCC | 24 nM | 165 nM | – | – |
| CGUUGUUGCGCAGGAUAUGCAUUGGAUUACAAUGCAGAAGGGCGAUUACAUGAGGAUCACCCAUGUGUCGACAAUAAGGAAGAG | – | – | 35.9 nM | 34 nM |
| GUGGUCAGACAUGAGGAUCACCCAUGUGGAAUAAAUAAGGUACAGGAUAUCUAAUAUAGGAUAUAAGAGAAGGGUAGGUUGGUG | – | – | 75.4 nM | 78.4 nM |
| AUACGGAGGGAGAAGGGCUAGGAGGUCCAGCUUAUGUGUGUUGCAACAUGAGGAUCACCCAUGUAGCAGGAUAUCCCUUGUACA | 42.9 nM | 231 nM | – | – |
| UUACGUACGUAUGAGGAUAUCCAUAAUAAGACAUGAGGAUCACCCAUGUAAACAAAACAAUAAUGGGAGAAGGCAUACGUACGAA | – | – | 64.1 nM | 101 nM |
| GCGUGGUUCUAGAAGGUGCUAGCGAUAAGCUAGCAAGGAUAUAGACAUGAGGAUCACCCAUGUCUAUGUGAAAUAGACACACGC | 4.75 nM | 4.62 nM | – | – |
| ACGUUUAAUACAGGAUAUGUUAAUAUACAAUAGAUUGGAUAUUACUUAAUUACAGAAGGGUAGAACAUGAGGAUCACCCAUGUA | – | – | 329 nM | 239 nM |
| UAAUUAAUAAGAUCAAUUAAUUAACAUGAGGAUCACCCAUGUGAGGAUAUCAGCUCGAUUAGAGCUGAGAAGGCACAAUAAUUA | 43.2 nM | 102 nM | – | – |
| GGUGCUAUGUAGAAGGCAGAUCUGAUUCAGAUCUGAGGAUAUACAUGAGGAUCACCCAUGUUAUGCACCAGCACGAGAGUGCAG | 8.07 nM | 14 nM | – | – |
| AAAAAACAUGAGGAUCACCCAUGUAAAAAAAUCACAGGAUAUAAGGUCGCGAAAGCGACCUUAGAAGGGUGAUCCU | – | – | 20.1 nM | 20.1 nM |
| GUGCACACUCGAGGAUAUCGGAGUUUUCUCCUUCGAGAAGGCGAUUCGUGCCGUGUUAUUCUGGACAUGAGGAUCACCCAUGUG | – | – | 110 nM | 36.5 nM |

| Sequence | apparent Kd [1] | apparent Kd [2] | apparent Kd [3] | apparent Kd [4] |
| --- | --- | --- | --- | --- |
| GCACUCAAGUUAGGAUAUGGACCAGAAACUGGUCCAGAAGGAACAUGGGAACAUGAGGAUCACCCAUGUUCCAGAAACGAGUGC | – | – | 840 nM | 186 nM |
| GUAUCUCCUGACAUGAGGAUCACCCAUGUUUAAUUAUUAAAUCAGGAUAUCCUCUCGAAACGAGAGGAGAAGGGAUAAGAUACU | – | – | 5.66 nM | 5.72 nM |
| UGAGACCUCACAGGAUAUGCUGGACUUUGUCCAGCAGAAGGGUGAAAACAUGAGGAUCACCCAUGUAUGGUCUCCAAAUUUAAU | – | – | 164 nM | 12.7 nM |
| UUUCCACAUGAGGAUCACCCAUGUCAGGAUAUUAGAUCUAUUUAUACAUAUAAUUAUUUAAGAAGGGACACUAA | 18.1 nM | 16.9 nM | – | – |
| AGCUGUGGCAGAGGAUAUACUACUAUAAUCCAUUGCAAAUAGCGAUGGACAUGAGGAUCACCCAUGUAGAAGGCUGUCACAGCA | 45.6 nM | 176 nM | – | – |
| AAGAAAGAGCGAGGAUAUGCGAUAAAAUAAUAAGCAGAAGGUGCAUAACAUGAGGAUCACCCAUGUUGUUGUCAUGUCAAGAUU | 14.2 nM | 18.2 nM | – | – |
| AGCAUGCUAGGAUAUACGAAACAUUAGGGUUCUUUGUAUAAACAUGAGGAUCACCCAUGUAGAAGGAGCGUGCA | 46.1 nM | 169 nM | – | – |
| AGCUACGUUUCGUAGCAGCUAGGUGAGGAUAUCCUUAACAUGAGGAUCACCCAUGUAUAGCCAUGGGAGAAGGCGCCUAGAAAG | – | – | 723 nM | 55.3 nM |
| CAGCGAAAGCUGAAUCUGUAGAGAGAGGAUAUACGUCAUAAGGUGCAUACAUGAGGAUCACCCAUGUAGAAGGCUCUCUACAGU | 25.3 nM | 603 nM | – | – |
| UGUUGUAUUACAGGAUAUCUAGUAUUUUUAUUAAGAGAAGGGUAUUCACAUGAGGAUCACCCAUGUAUAUACGAGGAAGUUGUG | – | – | 42.4 nM | 42.4 nM |
| AAUAUGAGCUGGAAUAUAAACCUCACAUGAGGAUCACCCAUGUAGGAUAUCAGCACGAUAAGUGCUGAGAAGGACAACCAGCUC | 15.1 nM | 17.1 nM | – | – |
| UUGAGGUAGGAGAAGGACAGAGGCGGAAACACAAACAUGAGGAUCACCCAUGUAGGAUAUCCUACCUAACGAGGAUACCUCAAG | 14.7 nM | 26.7 nM | – | – |
| GUACAGCGACAUGAGGAUCACCCAUGUAGCCGCCGAUCGUCGCAGGAUAUGGCAAAGGUUAACAGUCAGAAGGGUGAUGUUCGA | – | – | 73.6 nM | 41.3 nM |
| CGCUGCCACGCAGGAUAUGCAUUGGAUUACAAUGCAGAAGGGCGAUUACAUGAGGAUCACCCAUGUGUUGGCAGUGAAGAAGAG | – | – | 1490 nM | 83.4 nM |
| AACAGUAGAGGAUAUACAUGAGGAUCACCCAUGUGAUAAUUACGUGGCGUACCACGAUGUAGAAGGCUACUGGA | 144 nM | 36.2 nM | – | – |
| GGAGACCUCACAGGAUAUGCUGGACUUUGUCCAGCAGAAGGGUGAAAACAUGAGGAUCACCCAUGUAUGGUCUCCAAAUUUAAC | – | – | 182 nM | 13.6 nM |
| ACGCUUUGGGAGAAGGUACUUUAAAAUUUUUCCACAUGAGGAUCACCCAUGUAAGGAUAUCCCAUCGUUAAAUAUUCUACAGCA | 8.98 nM | 7.26 nM | – | – |
| GAGGAGGUAGGAUAUACGAUAAUAUAGGGUAGAUAUAUAACACAUGAGGAUCACCCAUGUAGAAGGACCAGGAG | 34.4 nM | 62.4 nM | – | – |
| CAGUACUGAGGAUAUACAUGAGGAUCACCCAUGUGUUCCAGCUAGGAAGCUAGCAAAAGUAGAAGGCAGUACUG | 26.2 nM | 276 nM | – | – |
| CUCUUGUGAGGAUAUCAGUAGUAAAAAAAUAAAAUUACUACUGAGAAGGCACAUGAGGAUCACCCAUGUCUUUC | 211 nM | 158 nM | – | – |
| AAGACAUGAGGAUCACCCAUGUAAAGACCGGUCGAUCAAGGUGAGGAUAUACAAUAAUUGAUAGGGUAGAAGGCACUGGGUUGA | – | – | 286 nM | 148 nM |
| CUGACGGCAGGAUAUACAUGAGGAUCACCCAUGUAAAUUUUUCGUUUACCUUGACCGUGUAGAAGGGCCCAACC | 14.8 nM | 14.7 nM | – | – |
| UCAUACAUUCGAGGAUAUCGGUGAGAAAUCUUUCGAGAAGGCGAUUCAUGAUUUAUUAUCCUGGACAUGAGGAUCACCCAUGUA | – | – | 85.3 nM | 65.5 nM |
| UUGGACGUCGUAGGAUAUGUAGGAUAUUCCUACAUGAGGAUCACCCAUGUUGACAUGGAAGAAGGUCAGAAGGACGAUGUCCAU | – | – | 344 nM | 559 nM |
| GAGCGAAAGCUCAAUGUCGAUAGCAGAAGGACAUGUAAAAUCAUGAAAACAUGAGGAUCACCCAUGUAGGAUAUGCUAUCGACU | 23 nM | 371 nM | – | – |
| AGAGAGUGACAGAAGGGCAAGCUCGAAAGCGGAGAACGCGAACGAGCUUGCAGGAUAUGUUGAACAUGAGGAUCACCCAUGUCA | – | – | 7.79 nM | 6.41 nM |
| AACAGGUUCACAUGAGGAUCACCCAUGUUAGCCUAACGUAGGAGAAGGGCGGUAGCUGGGCUGACGUAGGAUAUCCUACUGUGA | – | – | 10 nM | 5.79 nM |

Reference: the EternaBench riboswitch data
